Tests used:
[1] = molecular target: T1, Histone deacetylase-like amidohydrolase (Alcaligenes sp. (strain DSM 11172) (Bordetella sp. (strain FB188)), UniProt Q70I53); test: Inhibition of Bordetella FB188 HDAH using Boc-L-Lys(acetyl)-MCA as substrate by fluorogenic enzymatic assay
T1 sequence (Q70I53 whole entry): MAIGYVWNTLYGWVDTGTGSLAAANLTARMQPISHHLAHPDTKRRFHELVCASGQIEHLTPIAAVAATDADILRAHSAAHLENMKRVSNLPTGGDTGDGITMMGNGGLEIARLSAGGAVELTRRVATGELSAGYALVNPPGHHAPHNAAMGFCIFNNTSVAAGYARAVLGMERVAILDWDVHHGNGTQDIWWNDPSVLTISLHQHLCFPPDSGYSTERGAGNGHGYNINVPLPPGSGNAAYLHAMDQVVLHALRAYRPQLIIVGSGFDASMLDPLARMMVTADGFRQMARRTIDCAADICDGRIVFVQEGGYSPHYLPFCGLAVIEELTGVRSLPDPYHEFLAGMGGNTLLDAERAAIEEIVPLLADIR

Histone deacetylase 1 = Histone deacetylase 1 (Homo sapiens, UniProt Q13547); test: Inhibition of recombinant human HDAC1 using Boc-L-Lys(acetyl)-MCA as substrate by fluorogenic enzymatic assay
Sequence of Histone deacetylase 1 (Q13547 whole entry): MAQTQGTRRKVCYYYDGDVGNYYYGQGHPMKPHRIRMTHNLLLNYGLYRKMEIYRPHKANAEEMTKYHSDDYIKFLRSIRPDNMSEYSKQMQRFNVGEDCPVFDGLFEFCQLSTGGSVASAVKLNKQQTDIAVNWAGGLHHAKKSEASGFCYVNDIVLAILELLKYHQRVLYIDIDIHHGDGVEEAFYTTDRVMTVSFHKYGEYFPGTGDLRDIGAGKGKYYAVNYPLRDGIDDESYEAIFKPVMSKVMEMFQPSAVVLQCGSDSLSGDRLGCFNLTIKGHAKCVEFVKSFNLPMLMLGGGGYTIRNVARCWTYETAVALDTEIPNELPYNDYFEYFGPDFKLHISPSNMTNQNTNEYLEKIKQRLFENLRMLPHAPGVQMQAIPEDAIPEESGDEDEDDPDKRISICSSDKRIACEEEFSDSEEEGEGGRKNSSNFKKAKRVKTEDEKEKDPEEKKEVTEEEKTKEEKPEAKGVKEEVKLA

Histone deacetylase 8 = molecular target: T2, Histone deacetylase 8 (Homo sapiens, UniProt Q9BY41); test: Inhibition of recombinant human HDAC8 using Boc-L-Lys(trifluoroacetyl)-MCA as substrate by fluorogenic enzymatic assay
T2 sequence (Q9BY41 whole entry): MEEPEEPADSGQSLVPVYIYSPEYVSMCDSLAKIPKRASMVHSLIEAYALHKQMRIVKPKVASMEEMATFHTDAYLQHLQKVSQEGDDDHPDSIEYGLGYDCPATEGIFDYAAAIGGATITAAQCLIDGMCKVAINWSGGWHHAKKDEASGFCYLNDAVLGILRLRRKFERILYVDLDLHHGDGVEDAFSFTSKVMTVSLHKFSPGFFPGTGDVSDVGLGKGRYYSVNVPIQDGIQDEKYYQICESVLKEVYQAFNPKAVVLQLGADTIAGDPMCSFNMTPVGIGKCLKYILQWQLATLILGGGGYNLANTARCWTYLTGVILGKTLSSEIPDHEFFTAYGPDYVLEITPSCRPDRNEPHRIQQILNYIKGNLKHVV

[2] = molecular target: T3, Protein deacetylase HDAC6 (Homo sapiens, UniProt Q9UBN7); test: Inhibition of recombinant human HDAC6 using Boc-L-Lys(acetyl)-MCA as substrate by fluorogenic enzymatic assay
T3 sequence (Q9UBN7 whole entry): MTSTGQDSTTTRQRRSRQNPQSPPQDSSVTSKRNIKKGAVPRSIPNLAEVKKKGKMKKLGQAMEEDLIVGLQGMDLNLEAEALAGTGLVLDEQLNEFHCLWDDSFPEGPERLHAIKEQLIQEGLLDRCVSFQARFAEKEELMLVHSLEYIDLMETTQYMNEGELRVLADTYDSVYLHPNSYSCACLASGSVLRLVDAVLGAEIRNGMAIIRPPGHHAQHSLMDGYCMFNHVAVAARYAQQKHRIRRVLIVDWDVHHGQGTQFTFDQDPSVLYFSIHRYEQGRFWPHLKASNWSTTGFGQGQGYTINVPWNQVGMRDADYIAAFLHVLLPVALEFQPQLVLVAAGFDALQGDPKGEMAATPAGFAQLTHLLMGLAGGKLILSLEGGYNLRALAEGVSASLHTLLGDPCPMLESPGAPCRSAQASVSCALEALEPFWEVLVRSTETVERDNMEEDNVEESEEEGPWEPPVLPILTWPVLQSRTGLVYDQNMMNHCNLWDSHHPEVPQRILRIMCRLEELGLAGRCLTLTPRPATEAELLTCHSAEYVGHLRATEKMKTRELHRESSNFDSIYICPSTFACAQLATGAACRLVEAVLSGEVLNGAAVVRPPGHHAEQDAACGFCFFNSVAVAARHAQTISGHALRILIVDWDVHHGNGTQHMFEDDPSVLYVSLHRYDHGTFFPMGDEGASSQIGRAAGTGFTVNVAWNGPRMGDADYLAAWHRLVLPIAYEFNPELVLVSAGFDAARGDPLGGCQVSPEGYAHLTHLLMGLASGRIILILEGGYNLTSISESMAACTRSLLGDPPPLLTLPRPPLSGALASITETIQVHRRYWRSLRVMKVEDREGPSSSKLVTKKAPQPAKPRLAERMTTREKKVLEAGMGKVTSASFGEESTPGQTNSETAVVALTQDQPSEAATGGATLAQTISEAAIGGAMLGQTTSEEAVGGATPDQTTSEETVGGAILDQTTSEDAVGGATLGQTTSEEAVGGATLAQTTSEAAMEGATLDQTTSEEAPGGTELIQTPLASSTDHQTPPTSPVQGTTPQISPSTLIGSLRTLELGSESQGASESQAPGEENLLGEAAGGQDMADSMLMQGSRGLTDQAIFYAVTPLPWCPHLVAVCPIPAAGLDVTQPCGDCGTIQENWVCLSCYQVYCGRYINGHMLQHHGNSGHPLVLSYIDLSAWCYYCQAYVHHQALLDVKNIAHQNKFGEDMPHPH

Histone deacetylase 7 = molecular target: T4, Histone deacetylase 7 (Homo sapiens, UniProt Q8WUI4); test: Inhibition of recombinant human HDAC7 using Boc-L-Lys(trifluoroacetyl)-MCA as substrate by fluorogenic enzymatic assay
T4 sequence (Q8WUI4 whole entry): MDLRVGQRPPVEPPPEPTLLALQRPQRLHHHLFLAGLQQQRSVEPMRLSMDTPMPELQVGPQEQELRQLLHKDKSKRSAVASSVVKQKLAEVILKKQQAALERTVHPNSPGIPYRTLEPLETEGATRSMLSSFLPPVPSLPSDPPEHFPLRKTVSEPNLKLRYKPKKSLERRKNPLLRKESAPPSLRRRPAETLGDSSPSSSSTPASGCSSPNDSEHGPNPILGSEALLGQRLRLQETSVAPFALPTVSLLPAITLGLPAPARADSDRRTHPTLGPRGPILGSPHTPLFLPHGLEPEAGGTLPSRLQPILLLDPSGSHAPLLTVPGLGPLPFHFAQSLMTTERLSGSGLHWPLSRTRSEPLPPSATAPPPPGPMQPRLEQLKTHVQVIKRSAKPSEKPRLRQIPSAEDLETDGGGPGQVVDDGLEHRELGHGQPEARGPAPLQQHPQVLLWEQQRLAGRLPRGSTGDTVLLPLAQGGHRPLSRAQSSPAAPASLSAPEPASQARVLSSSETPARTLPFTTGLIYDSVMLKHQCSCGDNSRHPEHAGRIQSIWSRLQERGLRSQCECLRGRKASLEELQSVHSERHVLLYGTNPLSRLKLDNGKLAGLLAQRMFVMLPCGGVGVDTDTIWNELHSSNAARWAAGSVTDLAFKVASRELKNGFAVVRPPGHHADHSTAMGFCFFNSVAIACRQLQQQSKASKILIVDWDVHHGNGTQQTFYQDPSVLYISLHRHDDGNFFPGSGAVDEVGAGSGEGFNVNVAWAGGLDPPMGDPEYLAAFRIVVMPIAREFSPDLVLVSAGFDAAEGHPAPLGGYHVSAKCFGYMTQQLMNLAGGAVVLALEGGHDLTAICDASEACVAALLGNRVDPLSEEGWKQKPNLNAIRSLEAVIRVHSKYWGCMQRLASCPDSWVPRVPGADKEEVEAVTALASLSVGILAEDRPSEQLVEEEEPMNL

Histone deacetylase [3] = test: Inhibition of HDAC in human K562 cells using Boc-L-Lys(acetyl)-MCA as substrate by fluorogenic cellular assay; type: cell-based
How it was run: (§1)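 K562 cells were grown in RPMI with 10% FCS, L-glutamine and gentamycin, then pelleted. Lysis in 50 mM Tris–HCl pH 8.5, 1 M NaCl, 1 mM MgCl₂, Triton X-100 (up to 5× pellet volume), 2 h at 37 °C. The diluted lysate replaces recombinant enzyme in the two-step fluorogenic trypsin-coupled assay with substrate at 20 µM final. Read-out is AMC fluorescence (ex 390, em 460 nm), giving IC50.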

Histone deacetylase [4] = test: Inhibition of HDAC in human K562 cells using Boc-L-Lys(trifluoroacetyl)-MCA as substrate by fluorogenic cellular assay; type: cell-based; how it was run: as §1

Row | SMILES | Kd [1] [µM] | Kd (Histone deacetylase 1) [µM] | Kd (Histone deacetylase 8) [µM] | Kd [2] [µM] | Kd (Histone deacetylase 7) [µM] | IC50 (Histone deacetylase [3]) [µM] | IC50 (Histone deacetylase [4]) [µM]
1 | O=C(NO)C(F)(F)C(F)(F)C(F)(F)C(F)(F)C(F)(F)C(F)(F)C(=O)Nc1cccc(-c2ccccc2)c1 | 0.45 | 30 | 60 | 15 | 14 |  | 
2 | Cc1ccc(NC(=O)C(F)(F)C(F)(F)C(F)(F)C(F)(F)C(F)(F)C(F)(F)C(=O)NO)cc1C | 0.26 | 24 | 14 | 24 | 3.3 | > 50 | > 50
3 | O=C(NO)C(F)(F)C(F)(F)C(F)(F)C(F)(F)C(F)(F)C(F)(F)C(=O)Nc1cccc2cc3ccccc3cc12 | 0.74 | 14 | 1.4 | 5.9 | 13 | > 50 | > 50
4 | O=C(NO)C(F)(F)C(F)(F)C(F)(F)C(F)(F)C(F)(F)C(F)(F)C(=O)Nc1ccc(-c2cnnn2-c2ccccc2)cc1 | 4.5 | 66 | > 100 | 47 | 12 |  | 
5 | O=C(NO)C(F)(F)C(F)(F)C(F)(F)C(F)(F)C(F)(F)C(F)(F)C(=O)Nc1cc2ccccc2c2ccccc12 | 0.29 | 18 | 5.3 | 10 | 11 |  | 
6 | O=C(Nc1ccccc1)C(F)(F)C(F)(F)C(F)(F)C(F)(F)C(F)(F)C(F)(F)C(=O)Nc1ccccc1 | 27 | > 100 | > 100 | > 100 | > 100 |  | 
7 | CCc1cccc(NC(=O)C(F)(F)C(F)(F)C(F)(F)C(F)(F)C(F)(F)C(F)(F)C(=O)NO)c1 | 0.19 | 16 | 13 | 1.3 | 3 | > 50 | 42
8 | O=C(NO)C(F)(F)C(F)(F)C(F)(F)C(F)(F)C(F)(F)C(F)(F)C(=O)Nc1ccc(I)cc1 | 0.39 | 14 | 36 | 4.2 | 4.1 | > 50 | > 50
9 | N#Cc1ccc(NC(=O)C(F)(F)C(F)(F)C(F)(F)C(F)(F)C(F)(F)C(F)(F)C(=O)NO)cc1 | 0.23 | 18 | 35 | 71 | 32 |  | 

From ChEMBL document CHEMBL1932952, “Synthesis and biochemical analysis of 2,2,3,3,4,4,5,5,6,6,7,7-dodecafluoro-N-hydroxy-octanediamides as inhibitors of human histone deacetylases” (Bioorg Med Chem, 2012)
